For series [1], the system named is Mus musculus. The series can be described thus: Hepatotoxicity in BALB/c mouse assessed as ALT level in serum at 100 mg/kg/day, po administered for five days (Rvb= 36 U/L). Format: toxicity, organism-based. On the set-up: route oral. The note with it: in vivo.
A short description of series [2]: Induction of mutagenicity in Salmonella serovar Typhimurium TA 98 assessed as number of revertant colonies at 100 ug by Ames assay. Format: toxicity, Salmonella enterica subsp. enterica serovar Typhimurium. The note with it: in vivo. Summed up: (§1)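 Ames plate incorporation with S. Typhimurium TA98 and TA100, with or without Aroclor 1254-induced rat liver S9 (10% vol/vol). Compound was dissolved in sterile water and serially diluted to 1–500 μg/plate. Positive controls were 2-nitrofluorene and sodium azide without S9, and 2-aminoanthracene with S9; sterile water and DMSO served as vehicles. Revertant colonies and background lawn were scored. A mutagen was defined as a mean revertant count at least 2-fold over solvent control. Single experiment.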

Series [3] concerns Leishmania donovani. As to the kind of experiment: Antileishmanial activity against Leishmania donovani WR378 infected in golden Syrian hamster assessed as reduction in bone marrow parasitemia at 100 mg/kg/day, po administered for five days. Format: functional. The note with it: 120 h. Summed up: (§2)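 11-day golden hamster VL model adapted from an 8-day method, using L. donovani WR378 metacyclic promastigotes. Dosing was oral, once daily for 5 days. Animals were euthanized on day 11 post-infection. Liver, spleen and femoral bone marrow (flushed with Schneider's medium) were harvested.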

Series [4] has as its system Mus musculus. As to the kind of experiment: Renal toxicity in BALB/c mouse assessed as blood urea nitrogen level in serum at 150 mg/kg/day, po administered for five days (Rvb= 29 mg/dl). Type of series: organism-based. On the set-up: route oral. The note with it: in vivo. In a few lines:
(§3)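 Female BALB/c mice (n = 5 per dose), dosed once daily for 5 consecutive days p.o. (20 ml/kg) or i.v. (10 ml/kg) with compound in sterile water, prepared fresh daily under yellow light. Vehicle controls n = 5 per route. Clinical observations, body weights, serum chemistry and hematology on day 6 before necropsy; histopathology of formalin-fixed tissues. Chemistry analysed by one-way ANOVA with Dunnett's posttest.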

Series [5] concerns Leishmania donovani. As to the kind of experiment: Antileishmanial activity against Leishmania donovani WR378 infected in golden Syrian hamster assessed as reduction in liver parasitemia at 50 mg/kg/day, po administered for five days. Type of series: functional. The note with it: 120 h. In a few lines:
as §2

The subject of series [6] is Mus musculus. The series can be described thus: Toxicity in BALB/c mouse at 50 mg/kg/day, po administered for five days. Type of series: organism-based. On the set-up: route oral. The note with it: in vivo.
Series [7] can be described thus: Cmax in Swiss Webster mouse at 5 mg/kg, iv by HPLC-MS/MS analysis. The arrangement: dose 5 mg/kg, route intravenous. The note with it: in vivo. Type of series: ADME, organism-based. Summed up: (§4)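 Male Swiss Webster mice, n = 3 per time point. For i.v., the compound was dissolved in sterile water, diluted 1:1 with 2× saline, and given as a tail-vein bolus over ~10–20 s. For p.o., it was given by gavage in sterile water. Dose volume was 5 ml/kg. Terminal plasma was taken from 5 min to 72 h and measured by HPLC-MS/MS (calibration 2.5–10,000 nM). Parameters came from noncompartmental analysis.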

Series [8] relates to Leishmania donovani. As to the kind of experiment: Antileishmanial activity against Leishmania donovani WR378 infected in golden Syrian hamster assessed as reduction in liver parasitemia at 10 mg/kg/day, po administered for five days. Type of series: functional. To be noted: 120 h. In a few lines: as §2
The nature of series [9]: AUC (0 to infinity) in Swiss Webster mouse at 5 mg/kg, iv by HPLC-MS/MS analysis. Type of series: ADME, organism-based. The arrangement: time infinity, dose 5 mg/kg, route intravenous. The note with it: plasma. In a few lines: as §4
The nature of series [10]: Induction of mutagenicity in Salmonella serovar Typhimurium TA 100 assessed as number of revertant colonies at 50 ug by Ames assay. Type of series: toxicity, Salmonella enterica subsp. enterica serovar Typhimurium. To be noted: in vivo. Summed up: as §1
A general note: The Ames test uses bacterial strains that need an amino acid and regain growth without it when mutated back.

Series [11] relates to Mus musculus. The series can be described thus: Hepatotoxicity in BALB/c mouse assessed as alkaline phosphatase in serum at 150 mg/kg/day, po administered for five days (Rvb= 129 U/L). Format: toxicity, organism-based. On the set-up: route oral. To be noted: in vivo.
Series [12] in a line: Induction of mutagenicity in Salmonella serovar Typhimurium TA 98 assessed as number of revertant colonies at 500 ug by Ames assay in presence of Aroclor 1254-induced rat liver S9 metabolic activation system. Format: toxicity, subcellular, Salmonella enterica subsp. enterica serovar Typhimurium. In a few lines:
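Plate incorporation test, S. Typhimurium TA98 (and TA100), with or without Aroclor 1254-induced rat liver S9 (10% vol/vol). Compound dissolved in sterile water, serially diluted to 1–1,000 or 1–500 μg/plate. Positive controls: 2-nitrofluorene and sodium azide without S9, 2-aminoanthracene with S9; water and DMSO vehicle controls. Revertant colonies and background lawn scored; mutagen if mean revertants ≥2-fold solvent control. Single experiment.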

A short description of series [13]: Drug level in Swiss Webster mouse spleen at 5 mg/kg, iv after 2 hrs by HPLC/UV analysis. To be noted: read-out: Drug uptake.
The subject of series [14] is Mus musculus. The series can be described thus: Toxicity in BALB/c mouse assessed as decrease in body weight at 150 mg/kg/day, po administered for five days. Format: organism-based. On the set-up: route oral. The note with it: in vivo. In a few lines: as §3
A short description of series [15]: Half life in Swiss Webster mouse at 16.5 mg/kg, po by HPLC-MS/MS analysis. Format: ADME, organism-based. On the set-up: dose 16.5 mg/kg, route oral. To be noted: in vivo. Summed up:
as §4

Series [16] can be described thus: Tmax in Swiss Webster mouse at 131 mg/kg, po by HPLC-MS/MS analysis. Format: ADME, organism-based. On the set-up: dose 131 mg/kg, route oral. The note with it: in vivo. Summed up: (§5)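 Male Swiss Webster mice (n = 3 per time point), single dose by oral gavage (sterile water solution) or tail-vein bolus i.v. (water diluted 1:1 with 2× saline, over ~10–20 s); dose volume 5 ml/kg. Terminal blood sampled from 5 min to 72 h postdose; plasma quantified by HPLC-MS/MS (positive-ion SRM). Noncompartmental analysis gave Cmax, Tmax, AUC0-∞, CL, Vss; bioavailability from p.o. versus i.v. exposure.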

Series [17] deals with Mus musculus. The series can be described thus: Toxicity in BALB/c mouse assessed as occurrence of edema at 150 mg/kg/day, po. Type of series: organism-based. On the set-up: route oral. The note with it: in vivo. In a few lines:
as §3

A short description of series [18]: Volume of distribution in Swiss Webster mouse at 4.9 mg/kg, iv by HPLC-MS/MS analysis. The note with it: in vivo. The arrangement: dose 4.9 mg/kg, route intravenous. Type of series: ADME, organism-based. In a few lines:
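Male Swiss Webster mice (n = 3 per time point) got a single tail-vein bolus over ~10 to 20 s, 5 ml/kg. Compound was dissolved in sterile water at 2× and diluted 1:1 with 2× saline. Terminal blood was taken from 5 min to 72 h, and plasma was quantified by HPLC-MS/MS. Vss came from noncompartmental analysis.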

The nature of series [19]: Cmax in Swiss Webster mouse at 66 mg/kg, po by HPLC-MS/MS analysis. Format: ADME, organism-based. On the set-up: dose 66 mg/kg, route oral. The note with it: in vivo. Summed up:
as §4

Series [20] relates to Mus musculus. As to the kind of experiment: Toxicity in BALB/c mouse assessed as splenic lymphoid depletion at 150 mg/kg/day, po. On the set-up: route oral. The note with it: in vivo. Type of series: organism-based. Summed up: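 Five-day repeat-dose study in female BALB/c mice (n = 5 per dose level): oral dosing once daily for five consecutive days in sterile water prepared fresh daily under yellow light, 20 ml/kg. Vehicle controls received sterile water only. Clinical observations and body weights were recorded, with blood for hematology and serum chemistry taken on day 6 before necropsy. A veterinary pathologist examined formalin-fixed tissues.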

The nature of series [21]: Oral bioavailability in Swiss Webster mouse at 66 mg/kg by HPLC-MS/MS analysis. To be noted: in vivo. Type of series: ADME, organism-based. In a few lines:
as §5

A short description of series [22]: Cmax in Swiss Webster mouse at 131 mg/kg, po by HPLC-MS/MS analysis. Format: ADME, organism-based. On the set-up: dose 131 mg/kg, route oral. To be noted: in vivo. Summed up:
as §4

The nature of series [23]: Half life in Swiss Webster mouse at 4.9 mg/kg, iv by HPLC-MS/MS analysis. On the set-up: dose 4.9 mg/kg, route intravenous. To be noted: in vivo. Format: ADME, organism-based. In a few lines:
as §4

Series [24] relates to Mus musculus. As to the kind of experiment: Volume of distribution in Swiss Webster mouse at 16.5 mg/kg, po by HPLC-MS/MS analysis. On the set-up: dose 16.5 mg/kg, route oral. The note with it: in vivo. Format: ADME, organism-based. In a few lines:
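Male Swiss Webster mice (n = 3 per time point) got a single oral gavage dose in sterile water, 5 ml/kg. The 5 mM formulation was a clear solution; the 20 and 40 mM formulations were gelatinous. Terminal blood was collected from 5 min to 72 h postdose, and plasma was analysed by HPLC-MS/MS. Volume of distribution came from noncompartmental analysis.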

In series [25] the test system is Mus musculus. As to the kind of experiment: Hepatotoxicity in BALB/c mouse assessed as alkaline phosphatase level in serum at 10 mg/kg/day, iv administered for five days (Rvb= 134 U/L). Format: toxicity, organism-based. On the set-up: route intravenous. To be noted: in vivo.

By inhibition in vivo is commonly meant the change of the read-out against control, counted positive when it falls. As usually defined, the Cmax is the peak of the concentration-time curve. What is called AUC(0-inf) is total exposure, with the tail of the curve extrapolated. Low values mean less exposure, high ones more exposure. As to `CC(C)Oc1cc(NC(=N)c2ccccn2)ccc1-c1ccc(-c2ccc(NC(=N)c3ccccn3)cc2OC(C)C)o1`, the Activity is on record as 34 U/L with Mus musculus [1]; 34 in series [2]; 29 U/L in the series with Mus musculus [4]; “Non-toxic” in the series on Mus musculus [6]; 79 in series [10]; 142 U/L with Mus musculus [11]. Moreover, in series [12], the Activity is 47. For the same compound, the inhibition in vivo at 100 mg/kg/day in the series with Leishmania donovani [3] is 92%. Also, the inhibition in vivo at 50 mg/kg/day with Leishmania donovani [5] worked out at 76%. The Cmax in series [7] was 10.4 µM. The inhibition in vivo at 10 mg/kg/day in the series with Leishmania donovani [8] came out at 10%. In addition, in series [9], the AUC(0-inf) worked out at 9.53 µM·h. Also, the concentration at 2 h in series [13] was found to be 13.5 µM.
The half-life is how long it takes for the measured level to halve. A higher half-life goes with slow decline. One may read the Tmax as the time from dosing to the highest level. Broadly, the bioavailability is dose-corrected exposure relative to a reference, in per cent. With `CCOc1cc(NC(=N)c2ccccn2)ccc1-c1ccc(-c2ccc(NC(=N)c3ccccn3)cc2OCC)o1`, the Activity entry was “Toxic” with Mus musculus [14], “Toxic” with Mus musculus [17], “Toxic” in the series on Mus musculus [20] and 118 U/L with Mus musculus [25]. Also, the half-life in [15] is 24 h; in series [23], 18 h. Also, in series [16], the Tmax is 2 h. Also, the Vd in series [18] is 22 L/kg; in the series with Mus musculus [24] it was 57 L/kg. In addition, the peak concentration (Cmax) in [19] amounted to 0.4 µM; in [22], 1.68 µM. The compound also had a bioavailability in [21] of 9.3%.

For the origin of these results see ChEMBL document CHEMBL1275590, “Novel arylimidamides for treatment of visceral leishmaniasis” (Antimicrob Agents Chemother, 2010).
